PLC-gamma1 inh = inhibitors of human phospholipase C gamma1. 370,000 compounds, 0.84% hits. purified PLC-gamma1, fluorogenic substrate, fluorescence. inhibition, % at 12.2 µM; in the data active = inhibition above about 9.5%
ARFGAP1 inh = rat ARFGAP1 inhibition; Q62848; Arfgap1-stimulated ARF1 GTP hydrolysis, GDP FP detection; inhibition, % at 16.5 µM; 360,000 compounds, 0.26% hits; AID 651572;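 active = inhibition above a per-plate limit, mean inhibition of low control wells plus 3 SD, cut at about 25% in these data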;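 note: 0% = DMSO wells with enzyme and 100% = wells lacking Arfgap1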
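Replicates: Single well per compound | Assay system: Truncated rat Arfgap1 GAP domain | Control set: No-Arfgap1 wells (100%) versus DMSO full-reaction wells (0%) | Times: Enzyme reaction 120 min at 25 °C after 20 min preincubation | Reagent: Human ARF1(Δ1-17)-GTP substrate | Measured by: Tracer-displacement fluorescence polarization with EDTA stop, 620/688 nm | Measure: Percent inhibition of Arfgap1-stimulated GTP hydrolysis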
HGIII-sPLA2 inh = Inhibits HGIII-sPLA2 liposome hydrolysis, primary screen | Q9NZ20 | QFRET BODIPY PC-A2 liposome hydrolysis, fluorescence | inhibition, % at 12.2 µM | 370,000 compounds, 0.56% hits;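 active = inhibition above mean plus 3 SD of compounds lying within the high and low control bounds, cut at about 19% in these data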;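 note: 0% = median of test compound wells and 100% = no enzyme DMSO wells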
ASAP1 GAP inh = blocks human ASAP1-stimulated Arf1 GTP hydrolysis | GDP FP detection | inhibition, % at 16.5 µM | 360,000 compounds, 0.19% hits | AID 624377; in the data active = inhibition above about 25%;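 note: 0% = vehicle with enzyme and substrate and 100% = no enzyme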
Target sequence (Q9ULH1 325-724 limits assumed): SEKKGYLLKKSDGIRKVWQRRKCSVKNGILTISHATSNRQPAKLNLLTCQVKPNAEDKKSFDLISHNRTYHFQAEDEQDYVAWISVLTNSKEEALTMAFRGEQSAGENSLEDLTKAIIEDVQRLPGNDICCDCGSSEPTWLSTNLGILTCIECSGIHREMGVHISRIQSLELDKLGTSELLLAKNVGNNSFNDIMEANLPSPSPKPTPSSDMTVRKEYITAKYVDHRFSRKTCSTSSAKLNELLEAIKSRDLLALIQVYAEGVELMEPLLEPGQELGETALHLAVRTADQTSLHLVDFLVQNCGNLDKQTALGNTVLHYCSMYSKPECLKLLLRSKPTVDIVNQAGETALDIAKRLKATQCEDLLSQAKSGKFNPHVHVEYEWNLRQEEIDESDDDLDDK
PLC-beta3 inh = PLC-beta3 (human) inhibition, primary screen; Q01970; 370,000 compounds, 0.18% hits; Purified PLC-beta3, fluorogenic substrate, fluorescence; inhibition, % at 12.2 µM;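 note: 0% = median of compound wells on plate and 100% = full blocker control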
ASAP1 GAP conf = confirmation of human ASAP1 inhibitors | shares compounds with ASAP1 GAP inh | inhibition, % at 16.5 µM | ASAP1-stimulated Arf1 GTPase, GDP fluorescence polarization | 620 compounds, 37% hits;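 active = mean inhibition over triplicates exceeds the hit threshold derived for the earlier primary screening run, cut at about 25% in these data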
ARFGAP1 confirm = confirmation of rat ARFGAP1 inhibitors; shares compounds with ARFGAP1 inh; ARFGAP1-stimulated ARF1 GTP hydrolysis, GDP tracer FP; inhibition, % at 16.5 µM; 890 compounds, 30% hits; AID 651608;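 active = average inhibition over triplicates above the hit cutoff set in the earlier primary screen, cut at about 25% in these data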;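 note: 0% = Arfgap1 plus ARF1-GTP with DMSO and 100% = wells lacking Arfgap1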
Target sequence (Q62848 whole entry, looked up): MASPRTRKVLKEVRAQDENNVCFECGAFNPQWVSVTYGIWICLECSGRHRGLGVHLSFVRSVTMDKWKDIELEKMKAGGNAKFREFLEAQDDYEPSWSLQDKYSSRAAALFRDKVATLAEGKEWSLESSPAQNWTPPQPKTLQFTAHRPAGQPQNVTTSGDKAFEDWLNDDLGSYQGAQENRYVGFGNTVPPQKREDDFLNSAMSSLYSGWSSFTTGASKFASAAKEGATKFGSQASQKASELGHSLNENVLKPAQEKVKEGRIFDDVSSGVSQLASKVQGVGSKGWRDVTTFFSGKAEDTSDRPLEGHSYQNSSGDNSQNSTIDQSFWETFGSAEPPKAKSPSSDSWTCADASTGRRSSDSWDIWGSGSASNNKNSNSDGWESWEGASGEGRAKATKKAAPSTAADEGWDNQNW
PLCg1 ctr = PLC-gamma1 inhibition, counter-screen for PLC-beta3 hits | shares compounds with PLC-gamma1 inh | purified PLC-gamma1, fluorogenic substrate, fluorescence | inhibition, % at 12.3 µM | 3,300 compounds, 3.1% hits | AID 743258; in the data active = inhibition above about 9.5%
PLCb3 confirm = human PLC-beta3 inhibition, confirmation; shares compounds with PLC-gamma1 inh; purified PLC-beta3, fluorogenic substrate fluorescence; inhibition, % at 12.3 µM; 3,300 compounds, 1% hits; AID 743261
hGIII sPLA2 conf = human GIII-sPLA2 inhibition, confirmation | shares compounds with HGIII-sPLA2 inh | recombinant hGIII-sPLA2, BODIPY PC-A2 QFRET fluorescence | 2,000 compounds, 34% hits | inhibition, % at 12.2 µM | AID 743280;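 active = mean inhibition across triplicates above the hit cutoff set in the earlier primary screen, cut at about 19% in these data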;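 note: 0% = enzyme with DMSO and 100% = DMSO wells lacking enzyme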
BODIPY interf = counter-screen for HGIII-sPLA2 inhibitors: 535nm fluorescence interference | shares compounds with HGIII-sPLA2 inh | BODIPY FL product fluorescence interference, QFRET | inhibition, % at 12.2 µM | 2,000 compounds, 8.5% hits | AID 743282;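 active = average inhibition above the solvent-only control mean plus 3 SD, cut at about 6% in these data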;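 note: 0% = DMSO with substrate plus product and 100% = DMSO with substrate alone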
* hit, by the source's call; i = inactive; / = no result shown; + = active, no number. This is a sample that favours compounds with a hit; in the whole collection about 1.9% have one here. Cut-off read from the data, not from the text of the source, unless noted: active = inhibition above about 11%; inactive = the rest.

SMILES | PLC-gamma1 inh | ARFGAP1 inh | HGIII-sPLA2 inh | ASAP1 GAP inh | PLC-beta3 inh | ASAP1 GAP conf | ARFGAP1 confirm | others
COC(=O)CSc1nnc2n(-c3ccc(OC)cc3)c(=O)c3c4c(sc3n12)CCCCC4 | 10.0* | 62.1* | -5.8 | 39.0* | 0.9 | 42.1* | 74.6* | PLCg1 ctr=-3.3;PLCb3 confirm=-1.1
O=C(N/N=C/c1ccc(O)cc1O)c1ccc(CN2C(=O)c3cccc4cccc2c34)cc1 | i | 26.6* | 12.2 | 7.4 | i | / | 80.4*
COc1ccc(-c2cc(-c3ccc(OC)cc3)[nH]n2)cc1 | 2.3 | 18.4 | -19.8 | 13.6 | -2.6 | / | /
Cc1ccc(NC(=O)OC2CC3CC2[C@H]2CCCCN2[C@H]3Cc2ccccc2)cc1 (stereo not given in full) | 4.0 | / | -2.9 | / | -0.7 | / | /
COC(=O)C1=C(C)N(Cc2ccc(C(F)(F)F)cc2)C(=NCc2ccccc2)NC1c1ccc(C(F)(F)F)cc1 (stereo not given) | 0.9 | 4.6 | 8.2 | 3.2 | -1.7 | / | /
CCn1c2ccccc2c2cc(NC(=O)CSc3nnc(-c4cccc(OC)c4)n3N)ccc21 | 2.4 | 31.0* | -6.7 | 0.6 | 1.1 | / | 26.5*
O=C(C[n+]1cc(-c2ccc(Cl)cc2)n2c1CCC2)N1c2ccccc2Sc2ccccc21 | 5.2 | 16.1 | -33.2 | 7.1 | 3.3 | / | /
O=C1NC(=S)S/C1=C\C=C\c1ccc([N+](=O)[O-])o1 | 59.6* | 8.4 | -10.7 | 28.9* | 0.7 | 10.7 | / | PLCg1 ctr=32.5*;PLCb3 confirm=-7.8
COc1cccc(OC)c1C(=O)Nc1ccc(S(=O)(=O)Nc2ncccn2)cc1 | 0.6 | 27.8* | 4.4 | 5.7 | -6.1 | / | 8.6
COc1cc(NC(=O)c2cc3ccccc3o2)ccc1NC(=O)c1ccco1 | -9.0 | 26.9* | 1.9 | -0.7 | -8.7 | / | 11.3
COc1ccc(N/N=C(\C#N)C(=N)SCc2ccccc2)cc1 | 9.6* | 4.7 | 3.2 | 26.5* | 2.1 | 1.0 | / | PLCg1 ctr=6.0;PLCb3 confirm=2.4
Cc1cnc2nc(-c3ccccc3)ccc2c1 | 1.9 | 25.9* | 3.4 | 4.3 | 1.4 | / | 3.0
COc1[nH]c2ccc(F)cc2c1C(=O)OCC1CCN(CCNS(C)(=O)=O)CC1 | -0.9 | 27.5* | -11.9 | -12.3 | 1.3 | / | 2.4
C/C(=N\NC(=O)c1cc(-c2cccc([N+](=O)[O-])c2)n[nH]1)c1ccccc1O | -5.0 | 54.2* | 8.2 | 136.0* | -0.7 | 149.6* | 151.7*
Cc1ccc(NC(=S)NC(CO)C(O)c2ccc([N+](=O)[O-])cc2)cc1 (stereo not given) | 1.9 | -6.5 | 4.7 | -17.5 | 3.6 | / | /
CC(C)CN1CN2Cc3cc(F)ccc3C2CS1(=O)=O (stereo not given) | -2.5 | / | 3.9 | / | -5.0 | / | /
O=C1C(=C(I)I)c2ccccc2-c2ccccc21 | 33.7* | -9.3 | -21.5 | 38.1* | -12.0 | -14.4 | / | PLCg1 ctr=39.1*;PLCb3 confirm=-1.6
Cc1ccc(NC(=O)CSc2nnc(-c3ccc(S(=O)(=O)N4CCCC4)cc3)o2)cc1C | 11.9* | -5.5 | 7.2 | 30.7* | 2.8 | 4.3 | / | PLCg1 ctr=-5.1;PLCb3 confirm=-4.0
Cc1ccc([C@H](C)NC(=O)C2=C(N)N(S(=O)(=O)c3ccc(C)cc3)C(C(=O)c3ccccc3)C2c2ccccc2Cl)cc1 (stereo not given in full) | -0.1 | / | -8.2 | / | 1.9 | / | /
COc1ccc(Cl)cc1C(=O)Nc1cccc(-c2ccc3nncn3n2)c1 | 9.0 | + | 3.7 | 191.3* | -7.9 | 196.0* | +
CCCCc1nnc(SCC(=O)Nc2nccs2)n1CC | -2.7 | 13.5 | -0.1 | 8.3 | -1.5 | / | /
Nc1ccc(O)c2c(=O)cc(-c3ccccc3Cl)oc12 | 5.1 | 0.5 | 27.2* | 28.4* | 4.3 | 13.0 | / | hGIII sPLA2 conf=42.1*;BODIPY interf=-1.9
Cc1cc(C)c(S(=O)(=O)c2ccc(F)cc2C)c(Cl)n1 | 4.8 | 30.4* | 4.4 | 8.6 | -4.9 | / | 1.2
CCCCNC(=O)NC(C(=O)OC)C12CC3CC(CC(C3)C1)C2 (stereo not given) | 12.8* | 12.6 | 7.5 | 29.9* | 3.8 | -4.1 | / | PLCg1 ctr=-2.3;PLCb3 confirm=2.6
O=C(CCN1C(=O)CSc2ccccc21)Nc1ccc(C(F)(F)F)cc1 | 0.3 | 7.5 | 2.1 | 4.8 | -8.9 | / | /
SMILES | PLC-gamma1 inh | ARFGAP1 inh | HGIII-sPLA2 inh | ASAP1 GAP inh | PLC-beta3 inh | ASAP1 GAP conf | ARFGAP1 confirm | others
CCn1c(COc2cc(C)ccc2C(C)C)nnc1SCC(=O)Nc1nccs1 | 3.5 | 24.7* | 10.7 | -6.3 | -3.4 | / | -5.3
C[C@H]1[C@@H](NC(=O)C(c2ccccc2)c2ccccc2)CC[C@@]23CCCN2C(=O)CCC[C@@H]13 | -1.0 | / | -2.8 | / | 2.1 | / | /
COc1cc(C(=O)Nc2ccc(S(=O)(=O)Nc3ncccn3)cc2)c([N+](=O)[O-])cc1OC | 1.3 | -8.7 | -4.3 | 5.4 | -0.8 | / | /
CCC(=O)NC(c1cccs1)c1cc([N+](=O)[O-])c2cccnc2c1OC (stereo not given) | 17.9* | 23.4 | 19.3* | 43.1* | -3.3 | 13.5 | / | hGIII sPLA2 conf=16.7;BODIPY interf=-3.6
O=C(Nc1ccc(Cl)c(Cl)c1)C1CCCN(c2nnc(-n3cccc3)s2)C1 (stereo not given) | 4.0 | / | -12.3 | / | 2.2 | / | /
Cc1ccc(S(=O)(=O)N/N=C\c2cn(CC(N)=O)c3ccccc23)cc1 | 2.0 | 29.9* | 0.2 | 0.3 | -4.2 | / | -7.0
O=C(c1ccccc1)N1CC[C@H]2[C@H](CCCN2Cc2ccccc2)C1 | 2.4 | / | 1.0 | / | -0.8 | / | /
S=c1[nH]c2ccc(Cl)cc2[nH]1 | 5.2 | -5.3 | 0.8 | 1.5 | -0.2 | / | /
Cn1c(SCc2ccc(C(C)(C)C)cc2)nnc1-c1ccco1 | 0.5 | / | -6.1 | / | 1.0 | / | /
O=C(CCNC(=O)c1ccco1)NCCc1ccc(Cl)cc1 | -1.0 | -0.3 | 0.6 | -8.5 | -2.4 | / | /
CCCCN1C[C@@H](COCc2ccccc2)Oc2cc(F)ccc2S1(=O)=O | -1.2 | / | 1.4 | / | -2.7 | / | /
CN(Cc1cccc(Cl)c1Cl)C(=O)CCNC(=O)c1ccco1 | 11.8* | -3.8 | 1.0 | 29.1* | 7.3 | 1.2 | / | PLCg1 ctr=0.7;PLCb3 confirm=0.4
Cc1ccccc1Cn1cc(COC(=O)NCC(C)C)nn1 | 2.7 | / | 1.8 | / | 2.1 | / | /
CCCSc1cc(NCCOC(=O)CCC)c([N+](=O)[O-])c2nonc12 | -2.5 | 6.0 | -0.2 | -4.6 | -3.6 | / | /
COc1cc(NC(=O)COc2ccc([N+](=O)[O-])cc2)ccc1NC(=O)c1ccco1 | 4.8 | 58.1* | 12.6 | 12.4 | 7.6 | / | 74.9*
